Here are results for 2 compounds from ChEMBL document CHEMBL1151472, “In vitro interactions between tacrolimus and azoles against Candida albicans determined by different methods” (2008).

The term MIC denotes the lowest concentration found to suppress growth.

Holding throughout (type): functional
The subject of test [1] is Candida albicans. The experiment in a line: Antimicrobial activity against azole-susceptible Candida albicans isolate CA5 co-treated with calcineurin signaling inhibitor tacrolimus after 48 hrs by microdilution checkerboard technique. The settings on record: isolate CA5, 48 h. In outline: (§1)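 Checkerboard microdilution in MOPS-buffered RPMI 1640 (pH 7.0, 2% dextrose) with 2.5 × 10^3 CFU/ml for 48 h at 35°C. Final FK506 was 0.002–0.125 μg/ml. Azole finals were FLC 0.125–128 μg/ml, and ITR and VRC 0.008–8 μg/ml. MIC80 is an 80% OD492 decrease vs drug-free control. Interaction was scored by FICI (synergy ≤0.5, antagonism >4) and by ΔE from triplicates.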
(In broth dilution the organism is exposed to a series of concentrations in liquid medium.)

In test [2] the test system is Candida albicans. The experiment in a line: Antimicrobial activity against azole-susceptible Candida albicans isolate CA129 after 48 hrs by broth microdilution method. The settings on record: isolate CA129, 48 h. In outline:
(§2)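 CLSI M27-A2 broth microdilution was run in RPMI 1640 (pH 7.0, 2% dextrose, 0.165 M MOPS). Inoculum was 2.5 × 10^3 CFU/ml, incubated 35°C for 48 h without shaking. Plates were read visually (0–5 scale) and at OD 492 nm. MIC80 = lowest concentration giving an 80% absorbance decrease vs drug-free control. Triplicate.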

Test [3] deals with Candida albicans. The experiment in a line: Antimicrobial activity against azole-susceptible Candida albicans isolate CA8 co-treated with calcineurin signaling inhibitor tacrolimus after 48 hrs by microdilution checkerboard technique. To be noted: isolate CA8, 48 h. In outline:
as §1

Test [4] has as its system Candida albicans. The experiment in a line: Antimicrobial activity against azole-resistant Candida albicans isolate CA135 after 48 hrs by broth microdilution method. To be noted: isolate CA135, 48 h. In outline: as §2
The test system of test [5] is Candida albicans. The experiment in a line: Antimicrobial activity against azole-susceptible Candida albicans isolate CA129 co-treated with calcineurin signaling inhibitor tacrolimus after 48 hrs by microdilution checkerboard technique. The settings on record: isolate CA129, 48 h. In outline: as §1
The test system of test [6] is Candida albicans. The experiment in a line: Antimicrobial activity against azole-resistant Candida albicans isolate CA15 after 48 hrs by broth microdilution method. To be noted: isolate CA15, 48 h. In outline:
as §2

The subject of test [7] is Candida albicans. The experiment in a line: Antimicrobial activity against azole-resistant Candida albicans isolate CA15 cotreated with calcineurin signaling inhibitor Tacrolimus after 48 hrs by microdilution checkerboard technique. To be noted: isolate CA15, 48 h. In outline: as §1
Test [8] concerns Candida albicans. The experiment in a line: Antimicrobial activity against azole-susceptible Candida albicans isolate CA5 after 48 hrs by broth microdilution method. To be noted: isolate CA5, 48 h. In outline:
as §2

Test [9] deals with Candida albicans. The experiment in a line: Antimicrobial activity against azole-susceptible Candida albicans isolate CA12 after 48 hrs by broth microdilution method. The settings on record: isolate CA12, 48 h. In outline: as §2
In test [10] the test system is Candida albicans. The experiment in a line: Antimicrobial activity against azole-resistant Candida albicans isolate CA137 cotreated with calcineurin signaling inhibitor Tacrolimus after 48 hrs by microdilution checkerboard technique. The settings on record: isolate CA137, 48 h. In a few lines:
as §1

Test [11] deals with Candida albicans. The experiment in a line: Antimicrobial activity against azole-susceptible Candida albicans isolate CA14 co-treated with calcineurin signaling inhibitor tacrolimus after 48 hrs by microdilution checkerboard technique. To be noted: isolate CA14, 48 h. In outline: as §1
Test [12] concerns Candida albicans. The experiment in a line: Antimicrobial activity against azole-resistant Candida albicans isolate CA10 assessed as log reduction in colony count at 1 ug/ml co-treated with calcineurin signaling inhibitor tacrolimus after 48 hrs by time killing test. In a few lines:
(§3)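 Time-kill was started at 10^5 CFU/ml, with 10 μg/ml FLC or 1 μg/ml ITR or VRC, alone or with 0.016 μg/ml FK506, and DMSO <1%, at 35°C. At 0, 6, 12, 24 and 48 h, aliquots were serially diluted and plated on Sabouraud agar, then counted after 48 h at 35°C. Triplicate means.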

For test [13], the system named is Candida albicans. The experiment in a line: Antimicrobial activity against azole-susceptible Candida albicans isolate CA14 after 48 hrs by broth microdilution method. To be noted: isolate CA14, 48 h. In a few lines: as §2
Test [14] concerns Candida albicans. The experiment in a line: Antimicrobial activity against azole-resistant Candida albicans isolate CA10 after 48 hrs by broth microdilution method. To be noted: isolate CA10, 48 h. In outline: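 Broth microdilution per CLSI M27-A2 in RPMI 1640 (pH 7.0, 2% dextrose, 0.165 M MOPS), final inoculum 2.5 × 10^3 CFU/ml; 35°C without shaking for 48 h. Read visually (0–5 scale) and by OD 492 nm; MIC80 = lowest concentration giving 80% drop in absorbance versus drug-free control. Triplicate.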

The test system of test [15] is Candida albicans. The experiment in a line: Antimicrobial activity against azole-susceptible Candida albicans isolate CA8 after 48 hrs by broth microdilution method. The settings on record: isolate CA8, 48 h. In outline:
as §2

Test [16] relates to Candida albicans. The experiment in a line: Antimicrobial activity against azole-resistant Candida albicans isolate CA137 after 48 hrs by broth microdilution method. To be noted: isolate CA137, 48 h. In a few lines:
as §2

For test [17], the system named is Candida albicans. The experiment in a line: Antimicrobial activity against azole-resistant Candida albicans isolate CA16 cotreated with calcineurin signaling inhibitor Tacrolimus after 48 hrs by microdilution checkerboard technique. The settings on record: isolate CA16, 48 h. In outline: as §1
Test [18] relates to Candida albicans. The experiment in a line: Antimicrobial activity against azole-resistant Candida albicans isolate CA10 assessed as log reduction in colony count at 1 ug/ml co-treated with calcineurin signaling inhibitor tacrolimus after 48 hrs by XTT assay. In a few lines:
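Same time-kill setup (10^5 CFU/ml start, azole ± 0.016 μg/ml FK506, 35°C). At each time point, aliquots were mixed 1:1 with XTT (0.5 g/liter in Ringer's lactate) plus 10 μM menadione final. Incubation was in the dark for up to 2 h at 35°C, then formazan was read at 492 nm. OD was converted to CFU via a standard curve (Y = 4.2610x + 4.2087). Triplicate.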

Test [19] concerns Candida albicans. The experiment in a line: Antimicrobial activity against azole-susceptible Candida albicans isolate CA14 assessed as log reduction in colony count at 1 ug/ml co-treated with calcineurin signaling inhibitor tacrolimus after 48 hrs by time killing test. In a few lines: as §3
The test system of test [20] is Candida albicans. The experiment in a line: Antimicrobial activity against azole-resistant Candida albicans isolate CA10 co-treated with calcineurin signaling inhibitor tacrolimus after 48 hrs by microdilution checkerboard technique. The settings on record: isolate CA10, 48 h. In outline:
as §1

Test [21] deals with Candida albicans. The experiment in a line: Antimicrobial activity against azole-susceptible Candida albicans isolate CA12 co-treated with calcineurin signaling inhibitor tacrolimus after 48 hrs by microdilution checkerboard technique. The settings on record: isolate CA12, 48 h. In a few lines: as §1
Test [22] deals with Candida albicans. The experiment in a line: Antimicrobial activity against azole-resistant Candida albicans isolate CA135 cotreated with calcineurin signaling inhibitor Tacrolimus after 48 hrs by microdilution checkerboard technique. The settings on record: isolate CA135, 48 h. In outline:
as §1

Test [23] has as its system Candida albicans. The experiment in a line: Antimicrobial activity against azole-resistant Candida albicans isolate CA16 after 48 hrs by broth microdilution method. To be noted: isolate CA16, 48 h. In outline:
as §2

The subject of test [24] is Candida albicans. The experiment in a line: Antimicrobial activity against azole-susceptible Candida albicans isolate CA14 assessed as log reduction in colony count at 1 ug/ml co-treated with calcineurin signaling inhibitor tacrolimus after 48 hrs by XTT assay. In outline: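 Time-kill assay starting at 10^5 CFU/ml with azole 1 μg/ml plus FK506 0.016 μg/ml at 35°C, with a drug-free control and DMSO <1%. At 48 h, a 100 μl aliquot was mixed with XTT-menadione (XTT 0.5 g/liter in Ringer's lactate, menadione 10 μM final) and incubated in the dark up to 2 h at 35°C. A492 was converted to CFU by standard curve (Y = 4.2610x + 4.2087).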
For orientation: Tetrazolium dyes change colour on reduction, which living cells bring about.

Molecules are shown by their SMILES. ≈ marks a conversion by molar mass, not a printed value.

On to `C[C@@H](c1ncncc1F)[C@](O)(Cn1cncn1)c1ccc(F)cc1F` [VORICONAZOLE], for which the MIC in [1] is 0.016 µg/mL; in [2], 0.016 µg/mL (≈ 0.0458 µM); in test [3], 0.016 µg/mL; in test [4] it was 8 µg/mL (≈ 22.9 µM); in [5] it was 0.008 µg/mL; in test [6], 8 µg/mL (≈ 22.9 µM). The MIC in test [7] came out at 0.008 µg/mL; in test [8] it was 0.016 µg/mL (≈ 0.0458 µM); in test [9], 0.031 µg/mL (≈ 0.0887 µM); in test [10] it was 0.008 µg/mL; in test [11] it was 0.008 µg/mL; in test [13], 0.008 µg/mL (≈ 0.0229 µM). Also, the MIC worked out at 64 µg/mL (≈ 183 µM) in test [14]; 0.008 µg/mL (≈ 0.0229 µM) in test [15]; 8 µg/mL (≈ 22.9 µM) in test [16]; 0.008 µg/mL in [17]; 0.008 µg/mL in test [20]; 0.016 µg/mL in [21]. Further, the MIC in [22] was found to be 0.016 µg/mL; in test [23], 8 µg/mL (≈ 22.9 µM). For the same compound, the Activity amounted to 2.15 in test [12], 2.26 in test [18] and 1.49 in [19].
On to `CCC(C)n1ncn(-c2ccc(N3CCN(c4ccc(OCC5COC(Cn6cncn6)(c6ccc(Cl)cc6Cl)O5)cc4)CC3)cc2)c1=O` (configuration not stated) [ITRACONAZOLE], for which the MIC was determined as 0.031 µg/mL in [1]; 0.063 µg/mL (≈ 0.0893 µM) in [2]; 0.008 µg/mL in test [3]; 16 µg/mL (≈ 22.7 µM) in [4]; 0.031 µg/mL in [5]; 32 µg/mL (≈ 45.3 µM) in test [6]. Further, the MIC in [7] came to 0.063 µg/mL; in test [8] it was 0.031 µg/mL (≈ 0.0439 µM); in test [9] it was 0.063 µg/mL (≈ 0.0893 µM); in [10], 0.063 µg/mL; in test [11], 0.031 µg/mL; in test [13], 0.063 µg/mL (≈ 0.0893 µM). Moreover, the MIC came out at 128 µg/mL (≈ 181 µM) in test [14]; 0.016 µg/mL (≈ 0.0227 µM) in test [15]; 16 µg/mL (≈ 22.7 µM) in [16]; 0.016 µg/mL in test [17]; 0.031 µg/mL in test [20]; 0.031 µg/mL in test [21]. The MIC was 0.016 µg/mL in [22] and 32 µg/mL (≈ 45.3 µM) in [23]. Further, the Activity in test [12] is 2.12; in [18], 2.46; in test [19], 2.13; in test [24], 1.4.
